Compound activity: PubChem, several laboratories
XBP1 UPR activ: activators of adaptive arm of unfolded protein response (XBP1). CHO-XBP1 luciferase reporter, IRE1-XBP1 UPR activation, luminescence; percent of tunicamycin response, DMSO as zero. activation, % at 20 µM. 0.33% of 330,000 active;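 active = versus positive control, 20 µM dose yields 30% or more activation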;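 also: 100% = tunicamycin at 10 µg/mL and 0% = DMSO only wells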
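Material: IRE1-XBP1 luciferase reporter CHO line / Quantity: one thousand reporter cells per well / Buffer or medium: F12 with 10% serum / Compound: 20 µM single concentration, DMSO 1% / Times: 6 h treatment, 37 °C / Detection: Steady-Glo luciferase glow luminescence, 10 min after reagent addition / Benchmarks: tunicamycin high, DMSO low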
Mdm2-MdmX inh: human Mdm2/MdmX binding inhibition. O15151+Q00987. SaOS-2 split-luciferase Mdm2/MdmX complementation, luminescence. inhibition, % at 8 µM. 3% of 330,000 active. AID 485346;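 active = inhibition of at least 50% at 8 µM in the primary screen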
Granule exo inh: blocks lytic granule exocytosis; inhibition, % at 10 µM; TALL-104 LAMP-1 surface exposure, flow cytometry; cells stimulated with thapsigargin and PMA; 0.66% of 360,000 active; AID 651702;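 active = inhibition above about 55%, limit read from the data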
ABHD5 PLIN5 PPI: inhibitors of human ABHD5-perilipin-5 interaction | Split G. princeps luciferase complementation, luminescence, 4 h | inhibition, % at 4 µM | Q00G26+Q8WTS1 | 0.78% of 360,000 active | AID 602281;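 active = inhibition above the mean inhibition across every tested compound plus 3 SD, cut at about 22% in these data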;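 also: 0% = DMSO only wells and the 100% control is not disclosed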
Target sequence (Q00G26 whole entry, looked up): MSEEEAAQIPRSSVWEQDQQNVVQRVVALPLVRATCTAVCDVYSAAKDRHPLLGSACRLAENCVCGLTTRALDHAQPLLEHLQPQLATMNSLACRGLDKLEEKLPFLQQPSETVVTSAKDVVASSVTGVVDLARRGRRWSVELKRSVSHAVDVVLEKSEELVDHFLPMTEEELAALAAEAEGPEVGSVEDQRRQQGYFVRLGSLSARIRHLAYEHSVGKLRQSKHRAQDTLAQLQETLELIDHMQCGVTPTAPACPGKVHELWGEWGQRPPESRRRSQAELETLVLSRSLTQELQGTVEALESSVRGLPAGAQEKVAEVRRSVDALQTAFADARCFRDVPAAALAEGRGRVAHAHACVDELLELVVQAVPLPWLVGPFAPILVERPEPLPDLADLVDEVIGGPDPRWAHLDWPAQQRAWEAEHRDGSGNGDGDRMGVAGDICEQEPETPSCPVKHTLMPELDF
Target sequence (Q8WTS1 whole entry, looked up): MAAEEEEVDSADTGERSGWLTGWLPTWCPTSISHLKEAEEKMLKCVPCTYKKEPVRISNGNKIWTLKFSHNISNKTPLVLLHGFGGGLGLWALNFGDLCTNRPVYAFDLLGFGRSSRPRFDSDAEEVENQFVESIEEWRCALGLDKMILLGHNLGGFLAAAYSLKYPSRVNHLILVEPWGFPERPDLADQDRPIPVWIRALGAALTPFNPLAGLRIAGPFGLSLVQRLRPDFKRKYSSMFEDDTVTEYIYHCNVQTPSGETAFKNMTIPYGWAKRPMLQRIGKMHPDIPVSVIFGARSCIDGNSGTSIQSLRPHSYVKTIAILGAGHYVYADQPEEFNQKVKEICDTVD
CHOP UPR activ: activators of apoptotic arm of unfolded protein response (CHOP); CHO-CHOP luciferase reporter, UPR activation, luminescence; percent of tunicamycin response over DMSO baseline; activation, % at 10 µM; 0.34% of 330,000 active; AID 449763;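 active = at 10 µM dose, activation of 40% or more, normalized to positive control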;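 also: 100% = tunicamycin at 10 µg/mL and 0% = DMSO alone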
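measured by = luciferase luminescence | assay system = CHO-CHOP cells, stable luciferase reporter of PERK-eIF2a-CHOP signalling | amount = 500 reporter cells seeded per well | timing = 6 h compound exposure at 37 °C after overnight seeding | controls = positive tunicamycin 10 µg/mL, negative DMSO alone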
Mdm2 MdmX conf: human Mdm2/MdmX binding inhibition, confirmed. shares compounds with Mdm2-MdmX inh. luminescent assay. inhibition, % at 8 µM. 55% of 10,000 active; in the data active = inhibition above about 40%
Full FLuc ctr: full-length luciferase inhibition in Mdm2/MdmX counter-screen; inhibition, % at 8 µM; 77% of 6,200 active; SaOS-2 full-length luciferase counterscreen, luminescence; shares compounds with Mdm2-MdmX inh;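 active = mean inhibition at 8 µM reaching about 37%, which flags the compound as non-specific, limit read from the data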;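 also: p53-null SaOS-2 cells with luciferase driven by a doxycycline-inducible promoter; compound on cells about two nights before reading with doxycycline added after day one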
An asterisk follows results filed as active; / = no result given. An excerpt weighted towards active compounds, which were near 4% of everything screened.

SMILES	XBP1 UPR activ	Mdm2-MdmX inh	Granule exo inh	ABHD5 PLIN5 PPI	CHOP UPR activ	Mdm2 MdmX conf	others
O=C(Nc1cc(=O)[nH]c2nc(-c3ccccc3)nn12)c1ccc(Cl)cc1	-1	7	/	/	-1	/
CN(C)CCCNCC(=O)Nc1ccccc1N1CCOCC1	0	-8	2	-3	-1	/
Cc1ccc2[nH]c(=O)c3cc(C(=O)N(CCCOC(C)C)Cc4ccco4)sc3c2c1	3	69*	-6	5	0	25
O=[N+]([O-])c1ccc(-c2ccc(/C=N/Nc3nc(N4CCCC4)nc(N4CCCC4)n3)o2)cc1	5	93*	38	-3	12	67*	Full FLuc ctr=49*
Cc1ccc(N/C(N)=N/c2nc(CSc3nnc(C)s3)cc(=O)[nH]2)c(C)c1	11	60*	0	-8	1	56*	Full FLuc ctr=68*
N#Cc1c(-c2ccc(Br)cc2)cc(-c2cccnc2)nc1N	-3	-5	-2	5	-2	/
O=C(Nc1ccc(C(O)(C(F)(F)F)C(F)(F)F)cc1)c1ccc(Cl)c([N+](=O)[O-])c1	3	55*	64*	-4	3	28
CC1(C)Cc2c(cnn2-c2ccc(F)cc2)C(NC(=O)c2ccco2)C1 (centres undefined)	-1	1	-2	-5	2	/
O=C(CCC(=O)Nc1cccc(Cl)c1)N/N=C/c1cc([N+](=O)[O-])ccc1O	0	42	1	8	0	/
CC12CCCCC1c1ccccc1C(=NCC(=O)O)N2 (centres undefined)	2	14	-3	2	1	/
C[C@@H]1CN([C@@H](C)CO)C(=O)Cc2cc(NC(=O)Nc3cccc4ccccc34)ccc2O[C@@H]1CN(C)Cc1ccc(C(F)(F)F)cc1	4	65*	1	-13	8	31
Cc1cccc(CN2CCC(CNC(=O)CSc3cc(=O)n(C)c4cc(Cl)ccc34)CC2)c1	-1	65*	21	1	2	42*	Full FLuc ctr=67*
Cc1c(C(=O)N(Cc2ccc(N(C)C)cc2)CC2CCCO2)oc2ccccc12 (centres undefined)	0	15	-6	-5	2	/
CC(=O)c1ccc(N2CCN(C(=O)c3cc(-c4ccncc4)nc4ccc(Br)cc34)CC2)cc1	-6	58*	0	3	10	37	Full FLuc ctr=105*
O=S(=O)(O)c1cnccc1Nc1cccc(C(F)(F)F)c1	-2	6	-3	2	3	/
N#Cc1ccc(C#Cc2ccc3oc4ccccc4c(=O)c3c2)cc1	6	67*	-5	-13	-1	9
Cc1nc2cc(OCc3cc(C(=O)NC(C)c4cn(C)nc4C)no3)ccc2s1 (centres undefined)	-7	5	-1	0	0	/
CCOc1ccc(Br)cc1C1C(C(=O)OC)=C(N)Oc2cc(N(C)C)ccc21 (centres undefined)	0	80*	-1	-6	-1	55*	Full FLuc ctr=55*
Cc1ccc2c(c1)c1c3n2CCN(C(=O)CN2CCN(C)CC2)C3CCC1 (centres undefined)	-1	43	3	11	3	/
Cc1nc2sc(C#N)c(N)c2c2c1CCCC2	3	27	3	0	-1	/
O=C(c1ccccc1C(=O)N1CCN(c2ccccc2)CC1)N1CCN(c2ccccc2)CC1	0	23	4	-1	-1	/
O=C(NCCNc1ccc2ccccc2c1)c1cccn2c(=O)c3sccc3nc12	5	-2	/	/	0	/
Cc1ccc([N+](=O)[O-])cc1S(=O)(=O)Nc1ccc(-c2ccc(N3CCOCC3)nn2)cc1	1	-10	3	-2	3	/
COc1ccc(N2CCN(c3cc(C)c4cccc(C)c4n3)CC2)cc1	-3	3	0	6	-1	/
CCOC(=O)N1CCN(Cc2nc3ccc([N+](=O)[O-])cc3c(=O)n2-c2ccccc2F)CC1	-4	52*	0	1	0	41*	Full FLuc ctr=75*
SMILES	XBP1 UPR activ	Mdm2-MdmX inh	Granule exo inh	ABHD5 PLIN5 PPI	CHOP UPR activ	Mdm2 MdmX conf	others
COC(=O)[C@@]12CCCN1[C@H](c1ccc(-c3cccc(Cl)c3)c(OC)c1)[C@H]1C(=O)N(C)C(=O)[C@H]12	2	26	-5	5	1	/
O=c1c2ccccc2ncn1-c1ccccc1F	0	17	-2	-3	-2	/
O=[N+]([O-])c1cc(C(F)(F)F)ccc1NCCNC(=S)Nc1ccc(Cl)cc1	6	89*	0	-5	2	27
COC(=O)c1c(C)[nH]c(C(=O)OCC(=O)N(CC(C)C)c2c(N)n(Cc3ccccc3)c(=O)[nH]c2=O)c1C	0	23	0	7	0	/
COC(=O)N1C(=O)[C@](c2ccc(Cl)cc2)(C(C)C)N1C(=O)OC	-1	56*	5	-1	2	40	Full FLuc ctr=51*
C/C(=N\NC(=O)c1ccc(O)cc1)c1cccc(NC(=O)c2ccc(Cl)cc2)c1	1	58*	12	3	5	-3
O=C(NC1(Cc2ccccc2)CCN(Cc2ccc(-c3ccccc3)cc2)C1=O)c1ccccc1 (centres undefined)	-3	63*	21	-5	4	41*	Full FLuc ctr=77*
O=C(O)c1ccc(COc2ccc(CO)cc2Cl)cc1	4	7	-3	6	2	/
O=C(Nc1ccn(CCCNCCc2ccccn2)c(=O)n1)OCc1ccccc1	/	/	-3	-6	/	/
N/C(=N\OC(=O)c1ccc2c(c1)OCO2)c1ccc(Cl)cc1	-2	82*	-8	0	-1	17
COCCOC(=O)c1[nH]c2c(c1C)C(=O)CC(c1ccccc1)C2 (centres undefined)	10	62*	-7	-7	1	60*	Full FLuc ctr=73*
CC(C)(C)NC(=O)C(c1ccncc1)n1c(=O)c(-c2cc3ccccc3[nH]2)nc2ccccc21 (centres undefined)	/	/	4	1	/	/
CCOc1ccc2nc(N3CCC(C(=O)N4CCN(c5ccccn5)CC4)CC3)sc2c1	14	-6	-1	-5	2	/
Cc1nc(N2CCN(c3ccccc3O)CC2)c2c(-c3ccccc3)csc2n1	6	52*	55	-1	2	55*	Full FLuc ctr=59*
C=CCN=C1NN=C(c2cc(C)n(CCOC)c2C)CS1	-7	86*	-16	1	-10	90*	Full FLuc ctr=31
CCN(CC)C(=O)CN1C(=O)c2cccc3cccc(c23)C1=O	-1	-1	0	-6	-2	/
CC(C)(C)Nc1nc(N2CCCC2)nc(N2CCCC2)n1	-5	55*	-1	6	1	37
Cc1cccc(NC(=O)CCNS(=O)(=O)c2ccc(Cl)cc2)c1	0	13	-6	4	-1	/
Cc1cccc(C(=O)O/N=C(\N)c2ccc(Br)cc2)c1	5	51*	0	4	2	-8
CSc1nc2ccc3nc(NC(=O)c4ccc(C)cc4)sc3c2s1	9	61*	1	-3	3	26
